Assay results of several laboratories.
Each line is one published result; the experiments were not run side by side. Values after ≈ are worked out from the molar mass of the structure shown.
Organism: Staphylococcus aureus

C#CCCCCCCCCCCCC(O)CC(O)CO (centres unmarked)
IC50 (microbial growth, broth dilution; ATCC33591 MRSA; drug-resistant strain): 86.3 µg/mL

CC(C(=O)O)N1C2=NC(c3ccc(Cl)cc3)c3c([nH]c(=O)[nH]c3=O)N2NC1(C)c1ccccc1O (centres unmarked)
inhibition zone (microbial growth; ATCC25923; 10 µg/mL, 24 h): 14 mm

COc1ccc(S(=O)(=O)N(C(C)=O)c2ccccc2/C=C/c2cc[n+]([O-])cc2)cc1
MIC (microbial growth; NCTC8325): > 30 µM

O=c1cccccc1SSc1cccccc1=O
MIC80 (microbial growth, broth dilution; ATCC29213): > 100 µM

CC1(C)S[C@@H]2[C@H](NC(=O)[C@H](N)c3ccccc3)C(=O)N2[C@H]1C(=O)O
inhibition (microbial growth, agar dilution; ATCC29213; 26.93 µM): 100%

O=C(O)CN1C(=O)/C(=C/c2c3ccccc3c(-c3ccc(N(c4ccccc4)c4ccccc4)cc3)c3ccccc23)NC1=S
MBC (microbial killing, broth dilution; ATCC43300): > 1000 µg/mL

Cc1ccc(Nc2nccc(N(C)c3ccc4c(C)n(C)nc4c3)n2)cc1S(N)(=O)=O
MIC (microbial growth; NCTC8325): > 30 µM

CC(C)c1nn(-c2nc3ccc(Cl)cc3s2)c2c1C(=O)c1ccccc1-2
inhibition zone (microbial growth, well diffusion; NCIM5021; 1000 µg/mL): 12 mm

C#CCCCCC(=O)Nc1ccccc1
MIC (microbial growth; NCTC8325): > 100 µM

O=c1cccccc1Sc1cccccc1=O
MIC80 (microbial growth, broth dilution; ATCC29213): > 100 µM

Cc1ccc2nc(-n3nc(CC(C)C)c4c3-c3ccccc3C4=O)sc2c1
inhibition zone (microbial growth, well diffusion; NCIM5021; 125 µg/mL): 11 mm

CN(C)C1CCN(C(=O)c2ccc(NC(=O)Nc3ccc(-c4nc(N5CCOCC5)nc(N5CCOCC5)n4)cc3)cc2)CC1
MIC (microbial growth; NCTC8325): > 30 µM

O=C(O)CN1C(=O)/C(=C/c2ccc(-c3ccc(N(c4ccccc4)c4ccccc4)cc3)cc2)SC1=S
MBC (microbial killing, broth dilution; ATCC43300): 7.8 µg/mL (≈ 14.9 µM)

Cc1ccc2nc(-n3nc(C)c4c3-c3ccccc3C4=O)sc2c1
inhibition zone (microbial growth, well diffusion; NCIM5021; 125 µg/mL): 11 mm

CCCS(=O)(=O)Nc1ccc(F)c(C(=O)c2c[nH]c3ncc(Cl)cc23)c1F
MIC (microbial growth; NCTC8325): > 30 µM

CCCCCCCCCCCCCC(O)CC(O)CO (centres unmarked)
IC50 (microbial growth, broth dilution; ATCC33591 MRSA; drug-resistant strain): 8.26 µg/mL

Cc1nn(-c2nc3ccc(Br)cc3s2)c2c1C(=O)c1ccccc1-2
inhibition zone (microbial growth, well diffusion; NCIM5021; 1000 µg/mL): 12 mm

CCN1CCN(Cc2ccc(-c3cc4c(N[C@H](C)c5ccccc5)ncnc4[nH]3)cc2)CC1
MIC (microbial growth; NCTC8325): > 30 µM

COc1c(N2C[C@@H]3CCCN[C@@H]3C2)c(F)cc2c(=O)c(C(=O)O)cn(C3CC3)c12
MIC90 (microbial growth; ATCC700699): 0.24 µg/mL (≈ 0.598 µM)

COc1c(C)c(OS(=O)(=O)c2ccc3ccccc3c2)c(C)c(O)c1C(=O)/C=C/c1ccccc1
MBC (microbial killing, broth dilution; ATCC25923): > 5000 µg/mL

Cc1nn(-c2nc3ccccc3s2)c2c1C(=O)c1ccccc1-2
inhibition zone (microbial growth, well diffusion; NCIM5021; 125 µg/mL): 9 mm

O=C(O)CN1C(=O)/C(=C/c2ccc(-c3ccc(N(c4ccccc4)c4ccccc4)cc3)c3ccccc23)SC1=S
MBC (microbial killing, broth dilution; ATCC25923): > 1000 µg/mL

CC[C@H](C)[C@H](NC(=O)OCC1c2ccccc2-c2ccccc21)C(=O)Sc1cccccc1=O
MIC80 (microbial growth, broth dilution; ATCC29213): > 100 µM

O=C1NC(=S)S/C1=C\c1ccc(-c2ccc(N(c3ccccc3)c3ccccc3)cc2)c2ccccc12
MBC (microbial killing, broth dilution; ATCC6538): > 1000 µg/mL

CC(C)Cc1nn(-c2nc3ccc(Cl)cc3s2)c2c1C(=O)c1ccccc1-2
inhibition zone (microbial growth, well diffusion; NCIM5021; 250 µg/mL): 10 mm

C=CCCCCCCCCCCCC(O)CC(O)CO (centres unmarked)
IC50 (microbial growth, broth dilution; ATCC29213): > 200 µg/mL

Cc1nn(-c2nc3ccc(Cl)cc3s2)c2c1C(=O)c1ccccc1-2
inhibition zone (microbial growth, well diffusion; NCIM5021; 250 µg/mL): 10 mm

COC(=O)/C(=C1/OC(=O)C(c2ccccc2)=C1O)c1ccccc1
IC50 (microbial growth; ATCC6538): 32 µM

CC(=O)Oc1cccc2c1[nH]c1c(C3=C[C@@]4(O)CC/C=C\CCCCN5CC[C@@H]3[C@]3(C[C@@H]6/C=C\CCCCN6[C@H]34)C5)nccc12
IC50 (microbial growth; MRSA; drug-resistant strain): 0.45 µg/mL

O=C(Nc1ccc2c(c1)CCC2)Nc1ccc(Cl)c(C(F)(F)F)c1
MIC (microbial growth; NCTC8325; 24 h): > 100 µM

O=C1NC(=S)S/C1=C\c1c2ccccc2c(-c2ccc(N(c3ccccc3)c3ccccc3)cc2)c2ccccc12
MBC (microbial killing, broth dilution; ATCC6538): > 1000 µg/mL

Cc1cnc(-c2cnc(NCCNc3ccc(C#N)cn3)nc2-c2ccc(Cl)cc2Cl)[nH]1
MIC (microbial growth; NCTC8325): > 30 µM

CN[C@H](CC(C)C)C(=O)N[C@H]1C(=O)N[C@@H](CC(N)=O)C(=O)N[C@H]2C(=O)N[C@H]3C(=O)N[C@H](C(=O)N[C@H](C(=O)O)c4cc(O)cc(O)c4-c4cc3ccc4O)[C@H](O)c3ccc(c(Cl)c3)Oc3cc2cc(c3O[C@@H]2O[C@H](CO)[C@@H](O)[C@H](O)[C@H]2O[C@H]2C[C@](C)(N)[C@H](O)[C@H](C)O2)Oc2ccc(cc2Cl)[C@H]1O
inhibition zone (microbial growth, disc diffusion; ATCC29213; 125 µg/disc, 24 h): 20 mm

O=C1NC(=S)S/C1=C\c1ccc(-c2ccc(N(c3ccccc3)c3ccccc3)cc2)cc1
MBC (microbial killing, broth dilution; ATCC25923): 1000 µg/mL (≈ 2150 µM)

[H]/N=C(/N)N[C@H]1[C@H](O)[C@@H](O)[C@H](O[C@@H]2O[C@@H](C)[C@](O)(C=O)[C@H]2O[C@@H]2O[C@@H](CO)[C@H](O)[C@@H](O)[C@@H]2NC)[C@@H](N/C(N)=N\[H])[C@@H]1O
inhibition zone (microbial growth, well diffusion; NCIM5021; 250 µg/mL): 22 mm

O=C(O)CN1C(=O)/C(=C/c2c3ccccc3c(-c3ccc(N(c4ccccc4)c4ccccc4)cc3)c3ccccc23)SC1=S
MBC (microbial killing, broth dilution; ATCC25923): > 1000 µg/mL

CC(C)c1ccc(O)c(=O)cc1
MIC80 (microbial growth, broth dilution; ATCC29213): 66.7 µM (≈ 11 µg/mL)

CC1(c2ccccc2O)Nn2c(nc(-c3ccc(Cl)cc3)c(C#N)c2=O)N1C(Cc1c[nH]c2ccccc12)C(=O)O (centres unmarked)
inhibition zone (microbial growth; ATCC25923; 15 µg/mL, 24 h): 35 mm
